According to article PMC4482135 (Organometallics, 2015):
“And” between values parts separate entries of the source, which are not always exact repeats. Identical values can stand only once. Like-named read-outs stand apart in the source and are kept apart here.

What was measured:
[1] = tested on: HCT116 human colon carcinoma cells; assay: In vitro growth inhibition; assay type: cell-based; conditions: read-out: IC50 values, HCT-116; 24 h drug exposure, 72 h recovery, SRB assay
Procedure, shortened: (§1)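 Cells seeded at 5000 per well and preincubated 48 h drug-free at 310 K. Media: RPMI-1640 (A2780), DMEM (A549, MCF7) or McCoy's 5A (HCT116), each with 10% FCS. Test compound stocks made in 5% DMSO with saline/medium 1:1, then serially diluted in medium. Exposure 24 h, PBS wash, then 72 h recovery. SRB absorbance read at 470 nm against untreated control. IC50 (50% growth inhibition) from duplicates of triplicates in two independent experiments.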

[2] = tested on: A549 human lung carcinoma cells; assay: In vitro growth inhibition; assay type: cell-based; conditions: read-out: IC50 values, A549; 24 h drug exposure, 72 h recovery, SRB assay
Procedure, shortened: as §1

[3] = tested on: MCF7 human breast carcinoma cells; assay: In vitro growth inhibition; assay type: cell-based; conditions: read-out: IC50 values, MCF-7; 24 h drug exposure, 72 h recovery, SRB assay
Procedure, shortened: as §1

[4] = Catalytic oxidation of NADH to NAD+ by UV-visible spectroscopy; conditions: complex 2.5 μM, NADH 69, 103, 146 μM, 310 K, pH 7.5
Procedure, shortened: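 Test complex fixed at 2.5 μM with NADH at 69, 103 or 146 μM, in 5 mM Na2HPO4/NaH2PO4 buffer pH 7.5 (0.5% MeOH/99.5% H2O), 310 K, 24 h. NADH loss followed by UV–vis at 339 nm (εNADH = 6220 cm–1 M–1). Rate constant k taken from first-order kinetic plots in [NADH].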

9-methyladenine (9-MeA) = assay: Binding to nucleobase 9-methyladenine by 1H NMR; conditions: co-incubation with equimolar 9-EtG and 9-MeA, 310 K, pH* 7.4
Procedure, shortened: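 Competition run: test complex (ca. 500 μM) with equimolar 9-EtG and 9-MeA in 26.7% MeOD-d4/73.3% D2O at 310 K, pH* 7.4. 1H NMR (600 MHz) recorded 15 min and 24 h after nucleobase addition. Percentage bound to each nucleobase calculated from 1H NMR peak integrations.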

[5] = Relative hydrophobicity by RP-HPLC; assay type: physicochemical; conditions: C18, H2O/MeCN with 50 mM NaCl; longer tR = more hydrophobic
Procedure, shortened: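 RP-HPLC on C18 column (150 × 4.6 mm, 5 μm). A = H2O with 50 mM NaCl; B = H2O/MeCN 1:1 with 50 mM NaCl. Gradient starts at 20% B, reaches 100% B at 15 min, holds to 40 min, returns to 20% B by 42 min; run 57 min. Flow 1 mL min–1, detection 254 nm. Samples ca. 100 μM in 10% MeOH/90% H2O with 50 mM NaCl. tR from duplicates of triplicate runs.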

9-ethylguanine (9-EtG) = assay: Binding to nucleobase 9-ethylguanine by 1H NMR
Procedure, shortened: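 Test complex (ca. 500 μM) and 9-EtG (ca. 500 μM), about 1:1, in 26.7% MeOD-d4/73.3% D2O with 4 mM NaCl, so the complex is mainly the Ir–Cl form. Held at 310 K, pH* 7.4. 1H NMR (600 MHz) recorded 15 min and 24 h after nucleobase addition. Adduct percentage taken from 1H NMR peak integrations.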

[6] = tested on: A2780 ovarian carcinoma cells; assay: Cellular-iridium accumulation in A2780 cells by ICP-MS; assay type: cell-based, human; conditions: for cellular-Ir accumulation: 24 h exposure at equipotent (IC50) concentrations, no recovery, ICP-MS
Procedure, shortened: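 A2780 cells, 1.5 × 10^6 per well, preincubated 24 h drug-free at 310 K in humidified 5% CO2. Then 24 h exposure to test complex. Cells trypsinised, counted and pelleted; pellets digested overnight in 73% HNO3 at 353 K, then diluted to 5% HNO3. 193Ir measured by ICP-MS (no-gas mode, duplicate readings, 0–100 ppb calibration). Triplicates in two independent experiments.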

[7] = tested on: A2780 human ovarian cancer cells; assay: Cellular-iridium distribution in A2780 cells; assay type: cell-based; conditions: IC50 concentrations
[8] = tested on: A2780 human ovarian carcinoma cells; assay: In vitro growth inhibition; assay type: cell-based; conditions: read-out: IC50 values, A2780; 24 h drug exposure, 72 h recovery, SRB assay
Procedure, shortened: as §1

[9] = tested on: A2780 human ovarian carcinoma cells; conditions: read-out: IC50 values, A2780; previously reported complexes; ref [4b]; cited from earlier work

Compound | IC50 [1] | IC50 [2] | IC50 [3] | tR by RP-HPLC (relative hydrophobicity) [5] | cellular-Ir accumulation [6] | IC50 [8] | further results
Cc1c(C)c(C)[c-](C)c1C.Fc1ccc[c-]c1-c1ccccn1.[Cl-].[Ir+3] [Complex 1, [(η^5-Cp*)Ir(2-(2′-fluorophenyl)pyridine)Cl]] | 3.7 ± 0.3 µM | 10.36 ± 0.07 µM | 9.6 ± 0.4 µM | – | – | – | –
Cc1c(C)c(C)[c-](C)c1C.Fc1ccc(-c2[c-]cccc2)nc1.[Cl-].[Ir+3] [Complex 4, [(η^5-Cp*)Ir(2-phenyl-5-fluoropyridine)Cl]] | – | – | – | 18.60 ± 0.02 min | 11.1 ± 0.1 ng Ir × 10^6 A2780 cells | – | average rate constant k, first-order with respect to [NADH] [4]: 4.03 × 10^–4 min^–1; binding to 9-MeA in the presence of 9-EtG (competitive binding) (9-methyladenine (9-MeA)): 5–10%; binding to 9-EtG in the presence of 4 mM NaCl (9-ethylguanine (9-EtG); 4 mM NaCl (Ir-Cl species), after 15 min): 100%; binding to 9-EtG in the presence of 4 mM NaCl (9-ethylguanine (9-EtG); 4 mM NaCl (Ir–Cl species), after 24 h, 310 K): 100%; iridium in cell membrane and particulate fractions [7]: 17.9%; iridium in cytoskeletal fraction [7]: 6.1%; iridium in cytosol fraction [7]: 69.2%; iridium in nuclear fraction [7]: 6.7%
Cc1c(C)c(C)[c-](C)c1C.Oc1c[c-]c(-c2ccccn2)cc1.[Cl-].[Ir+3] [Complex 11, [(η^5-Cp*)Ir(2-(4′-hydroxyphenyl)pyridine)Cl]] | 29.3 ± 0.8 µM | 56.67 ± 0.04 µM | 28.6 ± 0.9 µM | 15.11 min and 15.1 min and 15.11 ± 0.03 min | 1.58 ng Ir × 10^6 A2780 cells and 1.6 ng Ir × 10^6 A2780 cells and 1.6 ± 0.1 ng Ir × 10^6 A2780 cells | 47.3 ± 0.1 µM | –
Cc1c(C)c(C)[c-](C)c1C.Oc1ccc(-c2[c-]cccc2)nc1.[Cl-].[Ir+3] [Complex 12, [(η^5-Cp*)Ir(2-phenyl-5-hydroxypyridine)Cl]] | – | – | – | 17.8 min and 17.8 ± 0.2 min | 10.2 ng Ir × 10^6 A2780 cells and 10.2 ± 0.2 ng Ir × 10^6 A2780 cells | 13.3 ± 0.88 µM | fold cellular-iridium accumulation relative to isomer 11 ([6]; A2780 cells, IC50 concentrations): 6 times
Cc1c(-c2ccccc2)c(C)[c-](C)c1C.[Cl-].[Ir+3].[c-]1ccccc1-c1ccccn1 (stereo not shown) [Complex 17, [(η^5-Cp^xPh)Ir(2-phenylpyridine)Cl]] | – | – | – | – | – | – | IC50 [9]: 2.14 ± 0.5 µM
N.N.[Cl][Pt][Cl] [cisplatin, reference compound] | 5.2 ± 0.3 µM | 3.5 ± 0.2 µM | 7 ± 0.1 µM | – | – | 1.2 ± 0.2 µM | –
